pEC50: −log10 of the molar value.
Tests used:
[1] = system: KB; assay: The compound was tested for tumor cell growth inhibitory activity against human KB-7d cell line resistant to etoposide; assay type: functional; settings: read-out: ED50 (the source's name)
Summary of the method: (§1)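 For the SRB growth assay, cells were grown in RPMI-1640 with 10% FBS and kanamycin at 37 °C under 5% CO2. Drug exposure was 3 days, with DMSO ≤2% final. Absorbance was read at 562 nm. ED50 (50% absorbance reduction vs untreated) was interpolated from dose–response data. Tests were run in triplicate.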

[2] = system: HCT-8; assay: The compound was tested for tumor cell growth inhibitory activity against human ileocecal carcinoma (HCT-8) cell line; assay type: functional; settings: HCT-8, read-out: ED50; summary of the method: as §1
[3] = system: KB; assay: Cellular protein-DNA complex breaking activity against KB cells labeled with tritiated thymidine.; assay type: functional, Homo sapiens
Summary of the method: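 KB cells were labelled overnight with tritiated thymidine, chased 2 h, then exposed in triplicate to test agent for 1 h. Protein–DNA complexes were read as potassium-SDS precipitable radioactivity and expressed as fold over untreated control.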

[4] = molecular target: T1, DNA topoisomerase II (Homo sapiens) (UniProt P11388+Q02880); assay: The compound was tested for inhibitory activity against human DNA topoisomerase II; assay type: protein assay
Summary of the method: (§2)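 Human topoisomerase II (p170 isoform, 0.25 U) was assayed by P4 DNA unknotting. The buffer was 50 mM Tris-HCl pH 7.5, 100 mM KCl, 10 mM MgCl2, 0.5 mM DTT, 0.5 mM EDTA and 1 mM ATP, with BSA. Reactions ran 1 h at 37 °C, were stopped with SDS-sucrose, then run on 0.7% agarose and stained with ethidium bromide. Inhibition was scored by eye. IC100 is the concentration giving complete inhibition.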

[5] = system: A549; assay: The compound was tested for tumor cell growth inhibitory activity against human lung carcinoma (A549) cell line.; assay type: functional; settings: A549, read-out: ED50; summary of the method: as §1
[6] = system: KB; assay: The compound was tested for tumor cell growth inhibitory activity against human KB-vin20c cell line resistant to vincristine; assay type: functional; settings: read-out: ED50 (the source's name); summary of the method: as §1
[7] = system: CAKI-1; assay: The compound was tested for tumor cell growth inhibitory activity against human renal cancer(CAKI-1) cell line; assay type: functional; settings: CAKI-1, read-out: ED50; summary of the method: as §1
[8] = system: KB; assay: The compound was tested for tumor cell growth inhibitory activity against human etoposide (KB-7d) cell line.; assay type: functional; settings: read-out: ED50 (the source's name); summary of the method: as §1
[9] = system: MCF7; assay: The compound was tested for tumor cell growth inhibitory activity against human breast cancer (MCF-7) cell line.; assay type: functional; settings: MCF7, read-out: ED50; summary of the method: as §1
[10] = molecular target: T1, DNA topoisomerase II (Homo sapiens); assay: The compound was tested for inhibitory activity against human DNA topoisomerase-2.; assay type: protein assay; summary of the method: as §2
[11] = The compound was tested for cytotoxic activity against KB cell line by clonogenic cell survival assay.; assay type: cell-based; settings: human, KB cells; read-out: LD50 (the source's name)
Summary of the method: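 KB cells were exposed to a range of concentrations for 3 h, then replated. Colony formation and plating efficiency were counted. LD50 (50% fall in plating efficiency vs untreated control) was read graphically. There were three independent experiments.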

[12] = system: Mus musculus; assay: The compound was tested for antitumor activity against (P388/0) Leukemia cells in mice. with a dosage of 10.0 mg/Kg/dose. activity is expressed as %ILS.; assay type: functional; settings: Leukemia cell
Summary of the method: (§3)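 The P388/0 leukaemia was implanted ip in female CD2F1 mice. Treatment was iv on a Q4D×3 schedule, injected at 0.1 cm³/10 g body weight. Agents were given in saline or in 10% DMSO/35% PEG 300/5% Tween 80/50% D5W, against a saline control. Median day of death, %ILS and net log change in tumour burden (at end of treatment) were recorded. The work was done at a contract lab.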

[13] = system: Mus musculus; assay: The compound was tested for antitumor activity against (P388/0) Leukemia cells in mice. with a dosage of 27.0 mg/kg/dose. activity is expressed as %ILS.; assay type: functional; settings: Leukemia cell; summary of the method: as §3
[14] = system: Mus musculus; assay: The compound was tested for antitumor activity against (P388/0) Leukemia cells in mice. with a dosage of 27.0 mg/Kg/dose. activity is expressed as net log change in tumor burden.; assay type: functional, Leukemia cell; summary of the method: as §3
[15] = system: Mus musculus; assay: The compound was tested for antitumor activity against (P388/0) Leukemia cells in mice. with a dosage of 40.0 mg/Kg/dose; assay type: functional, Leukemia cell; summary of the method: as §3
[16] = system: Mus musculus; assay: The compound was tested for antitumor activity against Subcutaneous Mammary Tumor MCF-7 cells. with a dosage of 40.0 mg/Kg/dose. activity is expressed as days to tumor doubling.; assay type: functional, MCF7
Summary of the method: (§4)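 MCF-7 human mammary tumour cells were implanted sc in female athymic nude mice. Dosing was iv on a Q4D×3 schedule at 0.1 cm³/10 g body weight, using saline or a DMSO/PEG 300/Tween 80/D5W vehicle, with a saline control. The endpoint was days to tumour doubling.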

[17] = system: Mus musculus; assay: The compound was tested for antitumor activity against (P388/0) Leukemia cells in mice. with a dosage of 40.0 mg/Kg/dose. activity is expressed as %ILS.; assay type: functional; settings: Leukemia cell; summary of the method: as §3
[18] = system: Mus musculus; assay: The compound was tested for antitumor activity against (P388/0) Leukemia cells in mice. with a dosage of 10.0 mg/Kg/dose. activity is expressed as net log change in tumor burden.; assay type: functional, Leukemia cell; summary of the method: as §3
[19] = system: Mus musculus; assay: The compound was tested for antitumor activity against (P388/0) Leukemia cells in mice. with a dosage of 10.0 mg/Kg/dose. activity is expressed as median day of death.; assay type: functional, Leukemia cell; summary of the method: as §3
[20] = system: Mus musculus; assay: The compound was tested for antitumor activity against Subcutaneous Mammary Tumor MCF-7 cells. with a dosage of 27.0 mg/Kg/dose. activity is expressed as days to tumor doubling.; assay type: functional, MCF7; summary of the method: as §4
[21] = system: Mus musculus; assay: The compound was tested for antitumor activity against (P388/0) Leukemia cells in mice. with a dosage of 40.0 mg/Kg/dose. activity is expressed as net log change in tumor burden.; assay type: functional, Leukemia cell; summary of the method: as §3
[22] = system: Mus musculus; assay: The compound was tested for antitumor activity against (P388/0) Leukemia cells in mice. with a dosage of 27.0 mg/Kg/dose. activity is expressed as median day of death.; assay type: functional, Leukemia cell; summary of the method: as §3

With COc1cc([N+](=O)[O-])c(OC)cc1N[C@@H]1c2cc3c(cc2[C@@H](c2cc(OC)c(O)c(OC)c2)[C@H]2C(=O)OC[C@@H]21)OCO3 the pEC50 [1] was 4.43, the pEC50 [2] was < 4.30 and the Complex formation [3] was 4.4%. For the same compound, the IC100 [4] was > 100 µM, the pEC50 [5] was 4.67 and the pEC50 [6] was 4.70. The pEC50 [7] was 4.35.

For COc1cc([N+](=O)[O-])ccc1N[C@@H]1c2cc3c(cc2[C@@H](c2cc(OC)c(O)c(OC)c2)[C@H]2C(=O)OC[C@@H]21)OCO3, the pEC50 [8] was 2.40, the pEC50 [9] was 5.30 and the pEC50 [2] was < 5.00. The Complex formation [3] was 83%, the IC100 [10] was > 100 µM and the pEC50 [5] was 6.20. For the same compound, the CC50 [11] was > 20 µM and the pEC50 [7] was 5.96.

For COc1cc([C@@H]2c3cc4c(cc3[C@@H](Nc3ccc([N+](=O)[O-])cc3)[C@H]3COC(=O)[C@H]23)OCO4)cc(OC)c1O, the pEC50 [9] was 4.55, the pEC50 [2] was 5.07 and the Complex formation [3] was 122%. The IC100 [10] was 10 µM, the CC50 [11] was 1 µM and the pEC50 [7] was 5.82.

With COc1ccc([N+](=O)[O-])cc1N[C@@H]1c2cc3c(cc2[C@@H](c2cc(OC)c(O)c(OC)c2)[C@H]2C(=O)OC[C@@H]21)OCO3 the pEC50 [8] was 2.74, the pEC50 [9] was 5.62 and the pEC50 [2] was 5.32. For the same compound, the Complex formation [3] was 12%, the IC100 [10] was > 100 µM and the pEC50 [5] was 5.65. For the same compound, the CC50 [11] was > 20 µM and the pEC50 [7] was 5.60.

With COc1cc([C@@H]2c3cc4c(cc3[C@H](Nc3cc([N+](=O)[O-])cc([N+](=O)[O-])c3)[C@H]3COC(=O)[C@H]23)OCO4)cc(OC)c1O the pEC50 [8] was 2.12, the pEC50 [9] was 5.60 and the pEC50 [2] was < 5.30. The Complex formation [3] was 8%, the IC100 [10] was > 100 µM and the pEC50 [5] was < 5.30. For the same compound, the pEC50 [7] was < 5.00.

For COc1ccc(N[C@@H]2c3cc4c(cc3[C@@H](c3cc(OC)c(O)c(OC)c3)[C@H]3C(=O)OC[C@@H]32)OCO4)c([N+](=O)[O-])c1, the pEC50 [8] was 3.13, the pEC50 [9] was 5.60 and the pEC50 [2] was 5.70. For the same compound, the Complex formation [3] was 15%, the IC100 [10] was > 100 µM and the pEC50 [5] was 5.77. For the same compound, the CC50 [11] was > 20 µM and the pEC50 [7] was 6.20.

COc1cc([C@@H]2c3cc4c(cc3[C@@H](O[C@@H]3O[C@@H]5CO[C@@H](C)O[C@H]5[C@H](O)[C@H]3O)[C@H]3COC(=O)[C@H]23)OCO4)cc(OC)c1O [ETOPOSIDE] gave an ILS at 10 mg/kg/day [12] of 90%, a pEC50 [1] of 4.62 and an ILS at 27 mg/kg/day [13] of 130%. For the same compound, the “Net log change in tumor burden” value [14] was -3.4, the pEC50 [9] was < 5.30 and the Day of death [15] was 26. The pEC50 [2] was < 5.30, the Complex formation [3] was 100% and the “Days to tumor doubling” value [16] was >24.1. The ILS at 40 mg/kg/day [17] was 160%, the “Net log change in tumor burden” value [18] was -0.7 and the Day of death [19] was 19. The pEC50 [5] was 5.71, the “Days to tumor doubling” value [20] was 18.5 and the CC50 [11] was 20 µM. The pEC50 [6] was 4.51, the “Net log change in tumor burden” value [21] was -5.5 and the Day of death [22] was 23. It also gave a pEC50 [7] of 5.66.

Compound COc1cc([C@@H]2c3cc4c(cc3[C@@H](Nc3ccc(-c5nc6ccccc6[nH]5)cc3)[C@H]3COC(=O)[C@H]23)OCO4)cc(OC)c1O has a pEC50 [1] of 3.35, a pEC50 [9] of 6.07 and a pEC50 [2] of 6.20. It also gave a Complex formation [3] of 128%, an IC100 [4] of 10 µM and a pEC50 [5] of 6.64. The CC50 [11] was 0.2 µM, the pEC50 [6] was 5.85 and the pEC50 [7] was 6.46.

In the case of COc1cc([C@@H]2c3cc4c(cc3[C@@H](Nc3cc([N+](=O)[O-])cc([N+](=O)[O-])c3)[C@H]3COC(=O)[C@H]23)OCO4)cc(OC)c1O, the pEC50 [8] was 1.76, the pEC50 [9] was < 5.30 and the pEC50 [2] was 4.59. The Complex formation [3] was 20%, the IC100 [10] was > 100 µM and the pEC50 [5] was < 4.40. For the same compound, the pEC50 [7] was 5.00.

With COc1cc([C@@H]2c3cc4c(cc3[C@@H](Nc3ccc(NC(=O)C56CCC(C)(C(=O)O5)C6(C)C)cc3)[C@H]3COC(=O)[C@H]23)OCO4)cc(OC)c1O (stereo partly drawn) the pEC50 [8] was 2.25, the pEC50 [9] was < 5.30 and the pEC50 [2] was 4.70. The Complex formation [3] was 88%, the IC100 [10] was 10 µM and the pEC50 [5] was 5.66. For the same compound, the pEC50 [7] was < 5.90.

Compound COc1cc([C@@H]2c3cc4c(cc3[C@@H](Nc3nc5ccccc5[nH]3)[C@H]3COC(=O)[C@H]23)OCO4)cc(OC)c1O has a pEC50 [1] of 6.05, a pEC50 [2] of 5.48 and a Complex formation [3] of 58%. The IC100 [4] was 100 µM, the pEC50 [5] was 5.46 and the pEC50 [6] was 3.00. It also gave a pEC50 [7] of 4.76.

In the case of COc1cc(N[C@@H]2c3cc4c(cc3[C@@H](c3cc(OC)c(O)c(OC)c3)[C@H]3C(=O)OC[C@@H]32)OCO4)c(C)cc1[N+](=O)[O-], the pEC50 [2] was < 4.30, the Complex formation [3] was 3.5% and the IC100 [4] was > 100 µM. The pEC50 [5] was < 4.30 and the pEC50 [7] was < 4.30.

— ChEMBL document CHEMBL1132260, “Antitumor agents. 194. Synthesis and biological evaluations of 4-beta-mono-, -di-, and -trisubstituted aniline-4'-O-demethyl-podophyllotoxin and related compounds with improved pharmacological profiles” (J Med Chem, 1999)
